RBBP9 inh = inhibitors of human serine hydrolase RBBP9; inhibition, % at 7.94 µM; recombinant RBBP9, FP-Rh probe fluorescence polarization; hit rate 0.2% among 220,000; O75884;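 active means inhibition above the campaign mean of all tested compounds plus 3 SD, cut at about 14% in these data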;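 further: plate controls were DMSO wells with RBBP9 for no effect and wells lacking RBBP9 protein for full effect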
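Measured by – fluorescence polarization · Test system – RBBP9 protein · Input – 2.5 µM RBBP9 dispensing solution, before mixing · Measure – percent inhibition from mP, scaled between DMSO and no-protein wells · Benchmarks – DMSO-treated enzyme wells and wells lacking RBBP9 · Times – preincubation 30 min plus labeling 45 min at 25 °C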
Wee1 stabilizer = blocks degradation of human Wee1 kinase | HeLa Luc-Wee1K328M stability, luciferase luminescence; 100% = proteasome inhibitor MG132 effect | hit rate 1.2% among 220,000 | AID 1321 | P30291 | reporter increase, % at 5 µM;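 active means activation above the mean of all tested compounds plus 3 SD, set per screening run, cut at about 8.8% in these data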;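 further: cells exposed to compound for 20 h before luminescence read; 0% = DMSO alone and 100% = MG132 at 30 µM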
eIF4E-4G inh = eIF4E/eIF4G interaction inhibition in translation initiation. inhibition, % at 21.7 µM. hit rate 0.37% among 220,000. TR-FRET eIF4E-eIF4GI(517-606) binding, 2 h. AID 782;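 further: 0% = full FRET control wells and 100% = background wells lacking eIF4GI fragment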
14-3-3 Bad PPI = disrupts binding of bovine 14-3-3 zeta to phospho-Bad peptide. hit rate 0.71% among 220,000. P63103. inhibition, % at 21.7 µM. TR-FRET 14-3-3zeta/Dy647-pBad peptide displacement, 1 h;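 active means inhibition above about 70%, limit read from the data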;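 further: 0% = full 14-3-3 plus peptide FRET controls and 100% = background without 14-3-3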
p47phox inh = inhibitors of human p47phox binding; P14598; p47phox/p22phox peptide binding, fluorescence polarization, 2 h; inhibition, % at 24.7 µM; hit rate 0.53% among 220,000;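 further: 0% = p47phox with labelled peptide and 100% = labelled peptide alone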
Target sequence (P14598 whole entry, looked up): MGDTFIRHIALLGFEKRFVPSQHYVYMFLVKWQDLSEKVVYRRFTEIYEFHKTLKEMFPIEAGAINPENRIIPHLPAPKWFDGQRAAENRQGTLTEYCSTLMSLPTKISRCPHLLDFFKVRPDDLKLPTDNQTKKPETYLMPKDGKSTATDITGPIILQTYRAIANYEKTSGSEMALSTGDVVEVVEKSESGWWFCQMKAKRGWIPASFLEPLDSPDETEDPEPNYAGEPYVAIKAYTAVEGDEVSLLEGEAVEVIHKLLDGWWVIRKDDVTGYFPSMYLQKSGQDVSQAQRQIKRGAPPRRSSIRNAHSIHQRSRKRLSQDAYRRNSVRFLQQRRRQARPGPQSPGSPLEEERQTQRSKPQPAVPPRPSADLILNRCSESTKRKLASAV
RBBP9 inh conf = human RBBP9 inhibition, confirmation; recombinant RBBP9, FP-Rh probe fluorescence polarization; hit rate 36% among 410; shares compounds with RBBP9 inh; AID 1537; inhibition, % at 7.94 µM;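 active means inhibition above the hit cutoff derived for the primary screen, cut at about 15% in these data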;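 further: 0% = RBBP9 with DMSO and 100% = wells lacking RBBP9 protein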
Numbers without * were called inactive; . = no result given. Only some compounds are listed: those with a hit (about 2.8% of all), similar ones and a draw of the others.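 How the source made its calls, unless noted: active means inhibition above about 30% (limit read from the data); inactive means the rest.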

SMILES	RBBP9 inh	Wee1 stabilizer	eIF4E-4G inh	14-3-3 Bad PPI	p47phox inh	RBBP9 inh conf
Cc1sc(NC(=O)c2ccco2)c(C(Nc2ccccn2)c2ccccc2)c1C (stereo unspecified)	21*	5	-6	-9	-26	-2
CC(C)N1C(=O)/C(=C\c2nc3ccccc3c(=O)n2-c2ccccc2)c2ccccc21	-11	-1	-2	21	0	.
Cc1noc(C)c1CS(=O)(=O)c1ccc([N+](=O)[O-])cc1	7	3	10	1	3	.
COCc1c(CCl)cnc(C)c1O	3	-2	-1	-2	3	.
COC(=O)COc1ccc2c(=O)c(-c3ccccc3OC)coc2c1	19*	5	2	-10	1	7
CCCCCCCCNC(CO)(CO)CO	-5	-3	-3	1	-6	.
COc1cccc(CNC(=O)CN(C)S(=O)(=O)c2cccc3cccnc23)c1	21*	0	2	0	-3	2
Cc1cc[n+](CC(=O)Nc2cc(C(F)(F)F)ccc2Cl)cc1	18*	-2	-1	-14	3	4
COc1ccc(C(=O)c2ccccc2)c(OCC(=O)NC2CC2)c1	8	-3	1	-3	-2	.
CCN=c1scc(C)n1/N=C/c1ccc(O)c(O)c1O	34*	-2	7	-1	-6	61*
Cc1[nH]c2ccccc2c1C(=O)COC(=O)c1ccc[n+]([O-])c1	16*	-3	1	6	0	0
CCCCCc1ccc(OCCCC[n+]2cccc(C)c2)c(CCCCC)c1	15*	2	7	-2	20	0
Cc1cccn2c(=O)c(/C=C(\C#N)C(=O)NCc3ccccc3)c(N3CCC(C(N)=O)CC3)nc12	-7	4	1	13	-4	.
O=C(Oc1cccc([N+](=O)[O-])c1)N1CCCCC1	16*	-1	0	-9	-4	2
CCOc1cc(S(=O)(=O)NCc2ccncc2)c(C)cc1C	-2	8	0	-4	-5	.
COc1ccc(NC(=S)N2CCN(C(=O)C3CCCO3)CC2)c(OC)c1 (stereo unspecified)	-4	0	11	-25	-4	.
Cc1ccc(S(=O)(=O)N(C(=O)c2ccco2)c2cc3sc(=O)oc3c3ccccc23)cc1	40*	-1	1	7	-7	5
CCOc1ccc(S(=O)(=O)N(C(=O)c2ccco2)c2cc3sc(=O)oc3c3ccccc23)cc1	30*	1	9	-4	-11	5
CC1(C)NC(=O)NC2(C)NC(=O)NC(C)(C)C12 (stereo unspecified)	20*	-1	2	8	-9	11
CC1CCCCC1NC(=O)c1ccc(S(=O)(=O)NCc2ccco2)cc1 (stereo unspecified)	18*	0	9	6	-7	1
COc1ccccc1NC(=O)c1cc2cc(Br)ccc2cc1O	19*	-3	8	5	-26	30*
O=C(Cc1cccs1)N=Nc1c(O)[nH]c2ccccc12	6	-2	-1	7	10	.
COCCNC(=O)C(=O)N/N=C(\C)CC(=O)Nc1cccc(C(F)(F)F)c1	-7	4	1	2	-4	.
COc1ccc2c(c1)Sc1ccccc1N2	16*	-4	11	-6	11	30*
Cc1c(NS(=O)(=O)c2ccc3c(c2)Cc2ccccc2-3)c(=O)n(-c2ccccc2)n1C	-4	-1	6	-9	-8	.
SMILES	RBBP9 inh	Wee1 stabilizer	eIF4E-4G inh	14-3-3 Bad PPI	p47phox inh	RBBP9 inh conf
Clc1ccc(-c2nc3ncccn3c2Cl)cc1	-2	3	-1	0	-1	.
O=C1C2CC=CCC2C(=O)N1Cc1ccccc1 (stereo unspecified)	19*	0	-2	-1	-5	9
CSc1nc(Cl)cc(Nc2ccc(O)cc2)n1	-7	0	-1	-22	-8	.
COCCN=c1scc(-c2cccs2)n1/N=C/c1ccc(O)c(O)c1O	36*	-3	6	5	8	63*
O=C1/C(=C/c2cccs2)SC(=S)N1c1ccccc1	-2	-1	-1	-5	-5	.
CCOC(=O)c1c(C)n(C)c2cc(Br)c(O)c(O)c12	17*	1	0	-8	-7	31*
COC(=O)CCc1sc(Nc2ccccc2)nc1-c1ccc(OC)cc1	1	0	7	-8	-7	.
c1ccc2c(c1)N1CCCN=C1N2CCN1CCCCC1	-5	-3	-2	0	3	.

Screening results from PubChem.
